This is an account of results in ChEMBL document CHEMBL4321830, “A Chemical-Intervention Strategy To Circumvent Peptide Hydrolysis by d-Stereoselective Peptidases” (J Med Chem, 2019).

Series [1] has as its system Escherichia coli. The experiment in a line: Binding affinity to Escherichia coli NCTC 12241 lipid 2 assessed as formation of zone of inhibition at 60 uM incubated for 16 hrs by spot-on-lawn assay. In outline:
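E. coli NCTC 12241 suspended to OD600 ~1.0 in MHB, mixed into molten 0.75% MH soft agar and poured over 1.5% MHA. Peptide (final 60 μM) preincubated at 37 °C with 7 equiv chemically synthesized Gram-positive lipid II, 10 μL spotted alongside peptide alone; 16 h, 37 °C. Loss of inhibition zone indicates lipid II sequestration.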

Series [2] is described as follows: Hemolytic activity in sheep erythrocytes assessed as hemolysis at 200 ug/ml incubated for 30 by spectrophotometry relative to control. Type of series: ADME, cell-based, Ovis aries, Erythrocyte. The conditions noted are these: read-out: Activity. In outline: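 Defibrinated sheep blood washed four times in PBS, resuspended, mixed 1:1 with peptide in PBS (200 μg/mL in well before mixing); 30 min, 37 °C. Diluted, centrifuged, supernatant absorbance at 415 nm. Percent hemolysis relative to 0.1% Triton X-100, PBS blank; triplicate, two independent experiments averaged.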

For a further series, the system named is D-peptidase TriF. The experiment in a line: Substrate activity at Paenibacillus polymyxa CICC10580 D-peptidase TriF expressed in Escherichia coli BL21 assessed as enzyme-mediated compound hydrolysis at 50 uM incubated for 24 hrs by UPLC-MS analysis. Type of series: ADME. The conditions noted are these: read-out: Activity. In outline:
(§1)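 His-purified (Ni-NTA) enzyme from IPTG-induced E. coli BL21 (200 μM IPTG after 15 °C hold). Substrate 50 μM with BogQ 20 nM for 1 h or TriFpep 200 nM for 24 h, 37 °C, in 25% PBS pH 7.4. Quenched with cold methanol, cleavage ratio by UPLC–MS at end point; two independent experiments.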

For a further series, the system named is Staphylococcus aureus. Kind of series: Antibacterial activity against Staphylococcus aureus NCTC 10788 assessed as bacterial growth inhibition by microbroth dilution method. The format is functional. A general note: In broth dilution the organism is exposed to a series of concentrations in liquid medium.
For series [3], the system named is Escherichia coli. The experiment in a line: Antibacterial activity against Escherichia coli NCTC 12241 assessed as bacterial growth inhibition by microbroth dilution method. Type of series: functional.
A further series has as its system D-peptidase BogQ. Kind of series: Substrate activity at bacterial D-peptidase BogQ expressed in Escherichia coli BL21 assessed as enzyme-mediated compound hydrolysis at 50 uM incubated for 1 hr by UPLC-MS analysis. Type of series: ADME. The settings on record: bacteria; read-out: Activity. In outline: as §1

Structures are written as SMILES. Activity calls are given as the source filed them. The calls are words filed in the database; no cut-off is given here. Where a SMILES comes first, the peptide text is derived from it. [ ]: non-standard residue; d: D form. The star is where a group is joined. NMeF = CN[C@@H](Cc1ccccc1)C(=O)O; dDab = NCC[C@@H](N)C(=O)O; Octanoyl = CCCCCCCC(=O)*; Dab = NCC[C@H](N)C(=O)O; Sar = CNCC(=O)O A value given as a limit tells only on which side of the number the result lay.

As a reminder, the MIC is the lowest concentration that inhibits growth of the organism. Take `CCCCCCCC(=O)N[C@@H](C(=O)N[C@H](CCN)C(=O)NCC(=O)N[C@H](CO)C(=O)N[C@H](Cc1c[nH]c2ccccc12)C(=O)N(C)CC(=O)N[C@@H](CCN)C(=O)N[C@H](CCN)C(=O)N(C)[C@@H](Cc1ccccc1)C(=O)N[C@@H](CCC(=O)O)C(=O)N[C@H](C(=O)N[C@@H](C(=O)N[C@@H](C)C(=O)O)C(C)C)C(C)C)C(C)C` (Octanoyl-[dV][dDab]G[dS][dW][Sar][Dab][dDab][NMeF]EV[dV]A-OH): in the series with Escherichia coli [1], the result was Active. The hemolysis at 0.5 h, 200 ug/ml in series [2] lay in the range of 60 to 78%. In the series on D-peptidase TriF, the metabolised at 24 h, 50 µM came to 0%. Further, the minimal inhibitory concentration (MIC) was above 50 µg/mL in the series with Staphylococcus aureus and 6.25 µg/mL in the series with Escherichia coli [3]. In addition, the metabolised at 1 h, 50 µM in the series on D-peptidase BogQ amounted to 43%.
